Source: PubChem BioAssay (several laboratories)
In the library only some 2.7% were active in any assay of this set; here they are far more common.
NR1D1 modulator: Rev-erb alpha (human) modulation | activity, % at 10 µM | 370,000 tested, 0.79% active | P20393 | Rev-erbα–FITC-DNA binding, fluorescence polarization, 90 min | AID 1259318;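 active = activity above about 14%, limit read from the data; passing the limit was not always enough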;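 note: 0% = DMSO wells with 35 nM protein and 100% = DMSO wells with 750 nM protein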
ASAP1 GAP inh: ASAP1 ArfGAP inhibition; Q9ULH1; ASAP1-stimulated ARF1 GTP hydrolysis, GDP FP detection; inhibition, % at 16.5 µM; 360,000 tested, 0.19% active; AID 624377; in the data active = inhibition above about 25%;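 note: 0% = vehicle with enzyme and substrate and 100% = no enzyme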
MsrA inh: inhibits bovine methionine sulfoxide reductase A; inhibition, % at 15.5 µM; purified bovine MsrA, absorbance read-out; 360,000 tested, 0.75% active;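 note: 0% = vehicle wells with enzyme and 100% = reference inhibitor wells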
ARFGAP1 inhibitor: rat ARFGAP1 inhibition; AID 651572; inhibition, % at 16.5 µM; Q62848; 360,000 tested, 0.26% active; Arfgap1-stimulated ARF1 GTP hydrolysis, GDP FP detection;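 active = inhibition above a per-plate limit, mean inhibition of low control wells plus 3 SD, cut at about 25% in these data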;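 note: 0% = DMSO wells with enzyme and 100% = wells lacking Arfgap1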
Target sequence (Q62848 1-136 limits assumed): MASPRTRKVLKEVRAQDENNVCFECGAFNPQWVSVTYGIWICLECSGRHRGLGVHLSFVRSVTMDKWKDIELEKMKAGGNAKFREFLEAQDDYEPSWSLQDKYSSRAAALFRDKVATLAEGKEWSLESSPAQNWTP
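System: truncated rat Arfgap1 GAP domain / Medium: HEPES-based buffer, pH 7.5 / Also added: N-terminally truncated human ARF1-GTP substrate / Incubation: enzyme reaction 120 min at 25 °C after 20 min preincubation / Measured by: FP of antibody-bound GDP Alexa 633 tracer, ex 620/em 688 nm / Replicates: singlicate, each compound tested once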
MsrA act: bovine methionine sulfoxide reductase A activation; AID 602163; activation, % at 10.6 µM; purified bovine MsrA, absorbance read-out; 360,000 tested, 0.3% active; in the data active = activation above about 7.5%;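 note: 0% = vehicle and 100% = reference activator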
HGIII-sPLA2 inh: Blocks human group III sPLA2 activity; QFRET BODIPY PC-A2 liposome hydrolysis, fluorescence; inhibition, % at 12.2 µM; Q9NZ20; AID 743126; 370,000 tested, 0.56% active;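 active = inhibition above mean plus 3 SD of compounds lying within the high and low control bounds, cut at about 19% in these data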;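 note: 0% = median of test compound wells and 100% = no enzyme DMSO wells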
Target sequence (Q9NZ20 whole entry, looked up): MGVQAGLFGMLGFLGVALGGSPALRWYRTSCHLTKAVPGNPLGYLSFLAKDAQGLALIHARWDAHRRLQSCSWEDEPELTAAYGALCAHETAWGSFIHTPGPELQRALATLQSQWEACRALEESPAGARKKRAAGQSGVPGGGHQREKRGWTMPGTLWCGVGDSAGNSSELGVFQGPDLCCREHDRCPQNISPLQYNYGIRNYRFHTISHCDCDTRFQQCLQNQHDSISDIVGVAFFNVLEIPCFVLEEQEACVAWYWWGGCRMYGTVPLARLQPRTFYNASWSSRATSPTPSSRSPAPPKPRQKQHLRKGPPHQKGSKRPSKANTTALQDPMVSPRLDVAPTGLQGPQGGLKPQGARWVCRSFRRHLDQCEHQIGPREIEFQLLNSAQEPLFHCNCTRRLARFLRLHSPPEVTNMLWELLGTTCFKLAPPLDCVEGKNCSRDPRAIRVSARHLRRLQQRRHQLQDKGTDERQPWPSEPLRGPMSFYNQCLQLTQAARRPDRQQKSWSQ
MsrA inh confirm: confirmation of bovine MsrA inhibitors; shares compounds with MsrA inh; 2,300 tested, 41% active; purified bovine MsrA, absorbance read-out; inhibition, % at 15.5 µM;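 note: coupled to thioredoxin reductase with NADPH and selenocystamine and DMSO as substrate; 0% = vehicle only and 100% = full effect of reference inhibitor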
The depositor's hits bear a star; · = not tested or not shown. Cut-off read from the data, not from the text of the source, unless noted: active = inhibition above about 4.5%; inactive = the rest.

SMILES	NR1D1 modulator	ASAP1 GAP inh	MsrA inh	ARFGAP1 inhibitor	MsrA act	HGIII-sPLA2 inh	MsrA inh confirm
CC(C)CNC(=O)c1oc2ccccc2c1COc1ccccc1	5	1	0	-4	-2	1	·
O=c1oc2ccccc2c2c1cnc1ccccc12	-1	1	16*	2	-2	-3	15*
COc1ccc(NC(=O)/C(=C/c2ccc3c(c2)OCO3)NC(C)=O)cc1	1	0	5.0*	6	-3	13	3
COC(=O)[C@H](CC(C)C)N1Cc2nnn(Cc3ccccc3)c2-c2ccccc2S1(=O)=O	3	·	·	·	·	-8	·
Cc1c(C(=O)N/N=C/c2cccs2)nc2ccccn12	5	-9	6.6*	3	-1	12	6.4*
Cc1ccc(-c2nc(C(=O)NCCCN3CCOCC3)cc3c2[nH]c2ccccc23)cc1	2	2	-1	5	-3	-14	·
Cc1ccc(C)c(C(=O)CN2C(=O)c3ccccc3C2=O)c1	4	-9	0	5	-2	19	·
C/C(=N\NC(=O)c1ccc(NS(=O)(=O)c2cccs2)cc1)c1ccc(O)cc1O	3	-13	5.5*	-8	-3	-2	4.7*
CCOc1ccc(Cl)cc1-c1cc(C(=O)Nc2ccc(F)cc2)[nH]n1	1	11	-1	6	-11	-10	·
CCc1occc(=O)c1Oc1cc(NN2CCCCC2)c([N+](=O)[O-])cc1[N+](=O)[O-]	1	6	13*	0	-4	4	9.0*
O=C(NCc1cccnc1)c1ccc(=O)oc1	1	4	8.3*	6	-6	3	8.4*
O=C(O)CC1S/C(=N/N=C/C=C/c2ccccc2)NC1=O (centres undefined)	-1	9	9.2*	9	-11	-3	7.8*
Nc1ccccc1-n1nc2ccc3ccccc3c2n1	-11	8	0	14	-1	-7	·
O=C(CSc1ncnc2sccc12)Nc1ccccc1	0	0	-1	8	-2	-3	·
O=C(O)c1cccc(Nc2nc(C(F)(F)F)nc3ccccc23)c1	-2	-5	4.7*	1	-7	-5	2
N#Cc1cccc(-n2cc(COC(=O)NCCc3ccccc3)nn2)c1	2	·	·	·	·	3	·
CCCCN1C(=O)N2Cc3ccc(C)cc3C2CS1(=O)=O (centres undefined)	3	·	·	·	·	3	·
O=C(Nc1ccc(F)cc1Cl)C1CCCN1S(=O)(=O)c1cccc2cccnc12 (centres undefined)	2	·	·	·	·	4	·
CCOC(=O)N=Nc1c2ccccc2c2nc3no[nH]c3nc12	7	14	14*	18	-9	-6	18*
c1ccc(Nc2nc3ccccc3n3nnnc23)cc1	-1	-3	8.1*	5	-2	-7	4.9*
O=C(O)CCSc1ccc([N+](=O)[O-])cc1[N+](=O)[O-]	-2	-10	5.4*	-4	-12	2	3
CC(C)Oc1ccc(/C=N/NC(N)=S)cc1	3	11	4.8*	3	-3	18	2
O=C(C1=C(O)C(=O)N(CCCn2ccnc2)C1c1ccccc1)c1ccco1 (centres undefined)	·	·	·	·	-8	·	·
CCOc1ccc(NC(=S)NC23CC4CC(CC(C4)C2)C3)cc1	3	5	0	2	2	-1	·
CN(CC(=O)Nc1ccccc1Cl)C(=O)c1ccc(N2CCCCCC2)c([N+](=O)[O-])c1	4	-19	0	4	-2	-9	·
SMILES	NR1D1 modulator	ASAP1 GAP inh	MsrA inh	ARFGAP1 inhibitor	MsrA act	HGIII-sPLA2 inh	MsrA inh confirm
Cc1ccc(-n2c(=S)sc3c(=O)n(-c4ccc(F)cc4)c(SCC(=O)O)nc32)cc1C	0	7	5.3*	-16	-6	-9	2
NS(=O)(=O)c1ccc(N2N=C(c3ccccc3)CC2c2ccccc2)cc1 (centres undefined)	-8	0	3	2	-6	-26	·
CC(C)C(C(=O)NC1CCCC1)N1CCN(c2ncccc2C#N)CC1 (centres undefined)	0	2	3	3	·	7	·
Cc1cc(NS(=O)(=O)c2ccc(NC(=O)Cc3ccccc3)cc2)no1	-6	·	·	·	·	-5	·
CO[C@H]([C@H](C)/C=C/N(C)C=O)[C@@H](C)C(=O)CC[C@H](C)[C@H](O)[C@H](C)[C@H]1OC(=O)/C=C/C(C)=C/C[C@H](O)C[C@@H]2C=CC[C@@H](C[C@H](OC)[C@@]3(CO3)[C@@H](OC)C[C@@H](OC)[C@@H]1C)O2	-3	·	·	·	·	-15	·
CCOc1cc(/C=N\NC(=O)c2ccc(C)nc2)cc([N+](=O)[O-])c1O	11	1	8.0*	-8	-3	8	6.4*
COC(=O)CC/C(C)=N\Nc1ccc([N+](=O)[O-])cc1[N+](=O)[O-]	0	4	6.3*	-9	-3	-2	9.5*
CCC(C)NC(=O)CSc1nc(-c2cccs2)cc(C(F)(F)F)n1 (centres undefined)	0	-3	6.2*	0	-4	4	1
C=CCNc1nc(NCCNC(C)=O)c2sc(-c3ccccc3)cc2n1	2	-6	4.7*	5	3	0	1
CC1(C(=O)NS(=O)(=O)c2ccc(Cl)cc2)CCN1C(=O)c1ccccc1CCc1ccccc1 (centres undefined)	-4	-1	1	-12	-13	-19	·
COc1ccc(OC)c(CN2C(=O)CSCCC2(C)c2nnnn2C2CCCC2)c1 (centres undefined)	-12	·	·	·	·	5	·
Cc1c(O)ccc(C(=O)COc2ccccc2F)c1O	2	10	4.8*	8	-12	-6	3
Cc1ccc(/C=N\NC(=O)c2ccc3c(c2)OCO3)o1	-3	10	4.9*	-2	-8	5	5.4*
Nc1ccccc1Nc1ccc([N+](=O)[O-])cc1[N+](=O)[O-]	-3	-13	17*	9	-4	14	9.4*
O=C(N/N=C/c1ccc[nH]1)c1cccnc1	-3	-4	5.7*	2	-5	3	5.2*
O=C(Nc1nnc(/C=C/c2ccccc2)s1)c1ccco1	1	10	5.8*	4	-6	-4	4
COc1nccnc1NS(=O)(=O)c1ccc(N/C=C2\CCCCC2=O)cc1	3	-3	5.3*	-3	-3	1	4.6*
O=C(OCC#CCSc1nnc(-c2cccc3ccccc23)o1)c1csc2ccccc12	2	·	·	·	·	-5	·
O=C(O)c1cccc(N/N=C/c2cn(-c3ccccc3)nc2-c2cccs2)c1	1	-4	13*	-6	-3	-16	7.3*
COc1ccccc1/C=C/C=N/NC(=O)c1cnccn1	-2	8	7.1*	-6	-5	3	5.4*
